Assay outcomes deposited in PubChem BioAssay by several laboratories.
NS3 helicase inh: inhibitors of HCV NS3 helicase, primary screen, biochemical, Cy5 molecular beacon fluorescence; 0.56% of 290,000 active; AID 1800, 2009; inhibition, % at 10.9 µM; NS3 helicase DNA unwinding; Hepatitis C virus NS3 helicase;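 active = inhibition above the mean of all tested compounds plus 3 SD, set per campaign, cut at about 35% in these data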;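 also: 0% = DMSO wells and 100% = thioflavine S control wells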
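test system = hepatitis C virus NS3 helicase domain fragment enzyme | reagent = annealed dual-labelled DNA beacon duplex, ATP-started | times = 1 h at 25 °C | detection = Cy5 fluorescence, 0 and 60 min reads | read-out basis = percent inhibition from t60/t0 fluorescence ratio | control set = DMSO and thioflavine S | replication = one well per compound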
UPR XBP1 act: activators of adaptive XBP1 UPR arm, primary screen, cell-based, CHO-XBP1 luciferase reporter, luminescence, uHTS; IRE1-XBP1 UPR activation; percent of tunicamycin response, DMSO as zero; activation, % at 20 µM; 0.33% of 330,000 active;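 active = versus positive control, 20 µM dose yields 30% or more activation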;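 also: 100% = tunicamycin at 10 µg/mL and 0% = DMSO only wells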
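Material: CHO cell line with stable XBP1 luciferase reporter; schedule: 16-18 h cell attachment at 37 °C, then 6 h compound exposure; signal: glow luminescence from Steady-Glo reagent; medium: serum-containing F12 medium, 10% FBS; benchmarks: tunicamycin 10 µg/mL and vehicle-only wells; read-out: percent activation relative to tunicamycin reference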
p97 inhibitor: inhibitors of human p97 ATPase, primary screen, biochemical; 0.42% of 220,000 active; Transitional endoplasmic reticulum ATPase (Homo sapiens), P55072; inhibition, % at 8 µM; recombinant p97 ATPase, Kinase-Glo ATP luminescence, 3 h; in the data active = inhibition above about 15%;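 also: 0% = DMSO vehicle and 100% = wells lacking enzyme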
Target sequence (P55072 whole entry, looked up): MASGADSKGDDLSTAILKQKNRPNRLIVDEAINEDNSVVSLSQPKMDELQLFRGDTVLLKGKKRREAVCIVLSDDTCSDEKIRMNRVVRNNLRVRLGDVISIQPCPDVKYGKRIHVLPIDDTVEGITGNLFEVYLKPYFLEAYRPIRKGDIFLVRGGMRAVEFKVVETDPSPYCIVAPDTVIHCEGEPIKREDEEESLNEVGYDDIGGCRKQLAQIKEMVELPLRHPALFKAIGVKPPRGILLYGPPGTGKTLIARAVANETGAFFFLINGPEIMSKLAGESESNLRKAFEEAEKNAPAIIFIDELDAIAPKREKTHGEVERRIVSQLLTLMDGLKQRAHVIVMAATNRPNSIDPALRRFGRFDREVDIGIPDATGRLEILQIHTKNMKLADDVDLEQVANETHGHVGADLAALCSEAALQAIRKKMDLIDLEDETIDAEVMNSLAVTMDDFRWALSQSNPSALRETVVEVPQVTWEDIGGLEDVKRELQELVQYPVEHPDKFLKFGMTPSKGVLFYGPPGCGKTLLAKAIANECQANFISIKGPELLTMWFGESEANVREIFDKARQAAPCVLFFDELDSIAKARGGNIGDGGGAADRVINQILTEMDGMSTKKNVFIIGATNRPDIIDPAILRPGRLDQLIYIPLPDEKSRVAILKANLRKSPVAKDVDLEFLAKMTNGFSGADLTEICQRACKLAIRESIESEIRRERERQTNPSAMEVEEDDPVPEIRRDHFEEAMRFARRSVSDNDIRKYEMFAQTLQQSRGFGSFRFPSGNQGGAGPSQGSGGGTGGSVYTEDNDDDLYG
M18AAP inhibitor: PfM18AAP inhibitors, malaria aminopeptidase, primary screen, biochemical, QFRET, recombinant enzyme. inhibition, % at 7.35 µM. H-Glu-NHMec fluorogenic cleavage. 1.2% of 290,000 active;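 active = inhibition above the campaign mean inhibition over all tested compounds plus 3 SD, cut at about 28% in these data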;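 also: 0% = plate median of test compound wells and 100% = 2 mM ZnCl2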
CHOP inhibitor: inhibitors of CHOP promoter induction, primary screen, cell-based, unfolded protein response, luciferase reporter. CHO-K1 CHOP-promoter luciferase, tunicamycin-induced, 15-18 h. inhibition, % at 10 µM. 3.8% of 220,000 active;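 active = compounds that reduced the stress-induced luciferase reporter signal by more than about 70% of percent inhibition, limit read from the data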;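 also: 0% = tunicamycin plus vehicle and 100% = wells without tunicamycin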
UPR CHOP act: activators of apoptotic CHOP UPR arm, primary screen, cell-based, CHO-CHOP luciferase reporter, luminescence, uHTS. UPR activation; percent of tunicamycin response over DMSO baseline. activation, % at 10 µM. 0.34% of 330,000 active. AID 449763, 2010;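 active = at 10 µM dose, activation of 40% or more, normalized to positive control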;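 also: 100% = tunicamycin at 10 µg/mL and 0% = DMSO alone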
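Evaluation: % reporter activation, DMSO baseline versus tunicamycin full activation; System: CHO-CHOP luciferase reporter cell line; Input: 500 cells/well; Incubation: 6 h compound treatment, 37 °C; Measured by: Steady-Glo luciferase luminescence; Dosing: one dose, 10 µM in 0.5% DMSO; Buffer or medium: F12 medium, 10% FBS; Benchmarks: positive tunicamycin 10 µg/mL, negative DMSO alone.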
UPR XBP1 confirm: IRE1-XBP1 UPR arm activators, confirmation, cell-based, CHO-XBP1 luciferase reporter, luminescence, single concentration | 63% of 1,000 active | AID 485299, 2010 | shares compounds with UPR XBP1 act | activation, % at 20 µM;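 active = reporter signal at least 30% of the positive control's activation in two or more of four replicate wells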;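 also: plate controls were DMSO negative control for no effect and tunicamycin 10 µg/mL positive control for full effect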
Starred values were filed as active, the others as inactive. Hits are enriched below; roughly 4.5% of the tested compounds scored in any of these assays.

How did O=C(/C=C/c1ccc(O)cc1)c1ccc(O)cc1O do in these assays?
NS3 helicase inh: 4; UPR XBP1 act: 0; p97 inhibitor: 4; M18AAP inhibitor: -2; CHOP inhibitor: -18; UPR CHOP act: 8

What do the screens show for `O=C(CCNC(=O)c1ccccc1Cl)NCCc1ccc(Cl)cc1`?
NS3 helicase inh: 0; UPR XBP1 act: -5; M18AAP inhibitor: -7; UPR CHOP act: 2

How did O=C(Nc1cccc(-c2cnc3ccccc3n2)c1)c1cccc(NC(=O)c2ccco2)c1 do in these assays?
NS3 helicase inh: -9; UPR XBP1 act: 36*; p97 inhibitor: 6; M18AAP inhibitor: -4; CHOP inhibitor: 29; UPR CHOP act: 22; UPR XBP1 confirm: 28

What do the screens show for `CCN(CCNC(=O)CC1Oc2ccccc2NC1=O)c1ccccc1` (centres undefined)?
NS3 helicase inh: 15; UPR XBP1 act: -2; p97 inhibitor: -8; M18AAP inhibitor: -1; CHOP inhibitor: 14; UPR CHOP act: -2

How did Cc1nc2c(c(=O)n1CCC1=CCCCC1)c1nc3ccccc3nc1n2/N=C/c1ccccc1 do in these assays?
NS3 helicase inh: 2; UPR XBP1 act: 29; p97 inhibitor: 0; M18AAP inhibitor: 0; CHOP inhibitor: -9; UPR CHOP act: 32

How did COC(=O)c1c(NC(=S)NN2CCN(C)CC2)sc2c1CCC(C)C2 (centres undefined) do in these assays?
NS3 helicase inh: -56; UPR XBP1 act: 34*; p97 inhibitor: 3; M18AAP inhibitor: 0; CHOP inhibitor: 64; UPR CHOP act: 10; UPR XBP1 confirm: 20

Results for COc1ccc(OCC(=O)Sc2ccc(C)cc2)cc1 ?
NS3 helicase inh: -2; UPR XBP1 act: 35*; p97 inhibitor: 3; M18AAP inhibitor: -4; CHOP inhibitor: 83*; UPR CHOP act: 7; UPR XBP1 confirm: 8

Results for Cc1cc(C)cc(-n2nnnc2SCC(=O)Nc2nc(-c3ccc(Cl)cc3)cs2)c1 ?
NS3 helicase inh: -2; UPR XBP1 act: 34*; p97 inhibitor: 3; M18AAP inhibitor: -2; CHOP inhibitor: 76*; UPR CHOP act: 0; UPR XBP1 confirm: 15

What do the screens show for `CN(C)CCCn1cnc2c(c1=N)C(c1ccccc1)c1ccc3ccccc3c1O2` (centres undefined)?
NS3 helicase inh: -55; UPR XBP1 act: 32*; M18AAP inhibitor: 1; UPR CHOP act: 19; UPR XBP1 confirm: 127*

What do the screens show for `CCOc1ccc(N2CC(C(=O)Nc3cccnc3)CC2=O)cc1` (centres undefined)?
NS3 helicase inh: 3; UPR XBP1 act: 0; M18AAP inhibitor: -10; UPR CHOP act: 4

Results for CCOc1cc2[nH]c(=S)n(CCOC)c(=O)c2cc1OCC ?
NS3 helicase inh: -4; UPR XBP1 act: -1; p97 inhibitor: 5; M18AAP inhibitor: -2; CHOP inhibitor: -8; UPR CHOP act: -1

What do the screens show for `CCOC(=O)C1=C(C)N=c2s/c(=C3/C(=O)Nc4ccccc43)c(=O)n2C1c1ccc(C)cc1` (centres undefined)?
NS3 helicase inh: -1; UPR XBP1 act: 118*; p97 inhibitor: -5; M18AAP inhibitor: -4; CHOP inhibitor: 47; UPR CHOP act: 2; UPR XBP1 confirm: 69*

What do the screens show for `Cc1[nH]c2ccccc2c1/C=N/NC(N)=S`?
NS3 helicase inh: -8; UPR XBP1 act: 4; p97 inhibitor: -1; M18AAP inhibitor: 11; CHOP inhibitor: -4; UPR CHOP act: 5

What do the screens show for `Cc1ccc(C(=O)NCC(=O)OCCOc2ccccc2Cl)cc1`?
UPR XBP1 act: 6; UPR CHOP act: 4

What do the screens show for `COc1cc(/C=N/NC(=O)c2sc3nc(C)cc(C)c3c2N)ccc1O`?
NS3 helicase inh: -6; UPR XBP1 act: 46*; p97 inhibitor: 10; M18AAP inhibitor: 10; CHOP inhibitor: 59; UPR CHOP act: 1; UPR XBP1 confirm: 16

Results for COC(=O)c1ccccc1NC(=O)c1ccc(-c2cccc(Cl)c2)o1 ?
NS3 helicase inh: 21; UPR XBP1 act: 52*; p97 inhibitor: 5; M18AAP inhibitor: -7; CHOP inhibitor: 67; UPR CHOP act: 14; UPR XBP1 confirm: 15

How did CC(=O)Nc1cccc(NC(=O)c2cc(-c3cccnc3)nc3ccc(Br)cc23)c1 do in these assays?
NS3 helicase inh: -15; UPR XBP1 act: -2; p97 inhibitor: 8; M18AAP inhibitor: 2; CHOP inhibitor: -3; UPR CHOP act: 4

How did C[C@@H]1COC(=O)[C@H](NC(=O)OCC2c3ccccc3-c3ccccc32)C/C=C\C[C@@H](CC(=O)N(CCO)Cc2ccccc2)C(=O)N1 do in these assays?
UPR XBP1 act: -2; UPR CHOP act: 0

How did CCC[C@@H](CNC)NC[C@H](Cc1ccccc1)NCCCCc1ccccc1 do in these assays?
NS3 helicase inh: -71; UPR XBP1 act: 46*; M18AAP inhibitor: -2; UPR CHOP act: 10; UPR XBP1 confirm: 25

Results for C=C(C)[C@@H]1CC[C@]2(C(=O)O)CC[C@]3(C)C(CCC4[C@@]5(C)CC[C@H](O)C(C)(C)C5CC[C@]43C)C12 (some centres undefined) ?
NS3 helicase inh: 14; UPR XBP1 act: 40*; M18AAP inhibitor: 1; UPR CHOP act: -2; UPR XBP1 confirm: 6

Results for O=C1C(Cl)=C(N2CCOCC2)C(=O)N1c1ccc(Br)cc1 ?
NS3 helicase inh: 24; UPR XBP1 act: -3; M18AAP inhibitor: 20; UPR CHOP act: 0

Results for Cc1ccc(NC(=O)c2cc3ccccc3o2)nc1 ?
UPR XBP1 act: -2; UPR CHOP act: -2

Results for CCn1nc(C)cc1C(=O)Sc1cccc(Br)c1 ?
NS3 helicase inh: -2; UPR XBP1 act: 97*; p97 inhibitor: -1; M18AAP inhibitor: 8; CHOP inhibitor: 19; UPR CHOP act: 8; UPR XBP1 confirm: 9

What do the screens show for `COC(=O)C1=C(C)N(Cc2ccccc2)C(=NCc2ccccc2)N[C@H]1c1cccc(C(F)(F)F)c1`?
UPR XBP1 act: 30*; UPR CHOP act: 8; UPR XBP1 confirm: 18

How did Cc1nc2sc(C(=O)Nc3ccccc3)c(N)c2c(C)c1[N+](=O)[O-] do in these assays?
NS3 helicase inh: -9; UPR XBP1 act: 91*; p97 inhibitor: -4; M18AAP inhibitor: -4; CHOP inhibitor: 24; UPR CHOP act: 39; UPR XBP1 confirm: 19

Results for Cc1ccc(-c2cc(C(=O)N3CCN(c4ccccc4O)CC3)c3ccccc3n2)o1 ?
NS3 helicase inh: -16; UPR XBP1 act: 38*; M18AAP inhibitor: 18; UPR CHOP act: 4; UPR XBP1 confirm: 1

Results for Cc1ccc2nc3c(cc(C#N)c(=N)n3Cc3cccnc3)c(=O)n2c1 ?
NS3 helicase inh: 5; UPR XBP1 act: 0; p97 inhibitor: 3; M18AAP inhibitor: 5; CHOP inhibitor: 22; UPR CHOP act: -1
